Bioassay records (PubChem)
Yeast tox – Inhibitors of S. cerevisiae growth, toxicity. S. cerevisiae wild-type growth, A595 turbidity, 16 h. growth inhibition, % at 25 µM (by protocol). 0.3% of 30,000 active. AID 685;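 active means mutant and wild-type yeast strains alike exhibit over 30% growth inhibition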
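system = S. cerevisiae wild-type or eIF2Bepsilon-R284H mutant strain | buffer or medium = YPD medium | dosing = one dose, 25 µM compound, 0.2% DMSO | schedule = 16 h at 30 °C | measured by = A595 turbidity | evaluation = growth inhibition (%) versus cell controls and blanks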
Yeast eIF2B – modulators of yeast eIF2B activity; S. cerevisiae eIF2B-epsilon R284H, GCN4-lacZ luminescence; inhibition, % at 25 µM (by protocol); 0.91% of 27,000 active; AID 688;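 active means mutant luminescence inhibited past about 50% while wild type luminescence and mutant growth stay under set limits, limit read from the data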
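Material – yeast eIF2B-epsilon R284H mutant carrying GCN4–beta-galactosidase fusion · Medium – YPD yeast growth medium · Compound – one concentration, 25 µM, 0.25% DMSO · Times – 16 h at 30 °C exposure · Signal – Beta-Glo luminescence plus absorbance at 595 nm · Read-out – % inhibition of reporter signal and growth versus controls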
Large screens that a line does not name were inactive; ! = not confirmed by another sample. Rows were chosen to be rich in hits. Some 1% of all compounds tested hit in one or more screens of this group.

CCOC(=O)Cn1c(=O)c(-c2ccccc2NCc2ccccc2)nc2ccccc21	Yeast eIF2B 58
CCCOC(=O)C1[C@H]2C(=O)N(CC3CCCO3)C[C@]23C=C[C@H]1O3 (stereo not given in full)	none
COn1c(SCc2ccc(C)cc2C)nc2ccccc2c1=O	none
c1ccc(CN2CCN(c3nc(N4CCOCC4)c4ccccc4n3)CC2)cc1	none
COc1ccc(C2=NOC(CN3C(=O)c4ccccc4S3(=O)=O)C2)cc1 (stereo not given)	none (no result: Yeast tox)
C=CCOC(=O)C1=C(C)Nc2nc3ccccc3n2C1c1ccncc1 (stereo not given)	Yeast eIF2B 63.1
COc1ccc(C2NC(=O)NC(C)=C2C(C)=O)cc1 (stereo not given)	Yeast eIF2B 52
Clc1ccc(Nc2nc(-c3cccnc3)cs2)cc1	none
c1ccc(-c2ccc(-c3cn4c(n3)CCC4)cc2)cc1	none (no result: Yeast eIF2B)
CC(C)COC(=O)c1ccc2c(c1O)C(=O)c1ccccc1C2=O	none (no result: Yeast eIF2B)
COc1ccc(N(CC(=O)NC2CCCCCC2)S(=O)(=O)c2c(C)nn(C)c2C)cc1	none
Cc1c(NC(=O)c2cnn3c2NC(c2ccco2)CC3C(F)(F)F)c(=O)n(-c2ccccc2)n1C (stereo not given)	none (no result: Yeast tox)
O=C(Nc1nc(-c2ccc(S(=O)(=O)N3CCCCCC3)cc2)cs1)c1cccs1	Yeast eIF2B 60.2
O=S(=O)(NCc1ccccc1)c1ccc(S(=O)(=O)N(Cc2cccs2)CC2CCCO2)cc1 (stereo not given)	none (no result: Yeast eIF2B)
C=CCOc1ccc(C2NC(=O)NC(C)=C2C(=O)OC)cc1 (stereo not given)	none
CC(=O)/C(C(=N)N1CCN(c2cccc(Cl)c2)CC1)=C(\C)O	Yeast eIF2B 61 (no result: Yeast tox)
O=C1CC(N2CCN(c3ccc(F)cc3)CC2)C(=O)N1Cc1cccs1 (stereo not given)	none
COc1ccccc1NC(=O)Oc1ccc(C(C)=O)cc1	none
O=C(CNC1CCCCC1)N1CCc2ccccc2C1	none (no result: Yeast eIF2B)
COc1cc(OC)c(-c2nn3c(-c4ccncc4)nnc3s2)cc1OC	none
Cc1cc(C(=O)N2CCC(C(F)(F)F)n3nccc32)on1 (stereo not given)	none
CCCn1c(SCC(=O)Nc2nc3c(s2)CCCC3)nc2c1c(=O)n(C)c(=O)n2C	Yeast eIF2B 55.4
CCS(=O)(=O)NCCc1csc(-c2ccccc2)n1	none
CC(=O)c1c(C(C)=O)c(C)n(-c2ccc(N)c(C)c2)c1C	none
CC(Oc1ccc(C(=O)NC2CCCCC2)cc1)C(=O)O (stereo not given)	none (no result: Yeast eIF2B)
CC(=O)c1cn(CC(=O)NCC2CCCO2)c2ccccc12 (stereo not given)	none
CCN(CC)c1nc2c(s1)C(=O)CC(C)(C)C2	none
CSc1nc(NC(C)=O)nc(C)c1Br	none
CC(=O)c1ccc(OC(=O)N(c2ccccc2)c2ccccc2)cc1	none
Nn1c(CSc2nc3ccccc3o2)nnc1CSc1nc2ccccc2o1	Yeast eIF2B 61
O=C(Nc1cc(Cl)ccc1O)C1CCCO1 (stereo not given)	none (no result: Yeast tox)
CCN(CC)S(=O)(=O)c1ccc(N(C)Cc2cccnc2)nc1	none
O=C(OCC(=O)N1CCN(C(=O)c2ccco2)CC1)c1cc(-c2cccc(Br)c2)nc2ccccc12	none (no result: Yeast eIF2B)
CCc1c(C)nc2cc(-c3cc(OC)cc(OC)c3)nn2c1N1CCN(CCN2CCOCC2)CC1	none (no result: Yeast eIF2B)
CN(C)CCN1C(=O)C(O)=C(C(=O)c2cc3ccccc3o2)C1c1ccccn1 (stereo not given)	none
O=C(NCCNC(=O)C(F)(F)F)c1ccncc1	none
Cc1cc(N2CCN(C(=O)c3ccco3)CC2)n2ncc(-c3ccccc3)c2n1	Yeast tox 94
C=CCOC(=O)C1=C(C)Nc2ncnn2C1c1cccs1 (stereo not given)	none
O=C(/C=C/c1ccccc1Cl)c1cccnc1	Yeast tox 48 (no result: Yeast eIF2B)
N#CC1=C(SCC(=O)c2ccc(Cl)cc2)NC2=C(C(=O)CCC2)C1c1ccco1 (stereo not given)	Yeast eIF2B 51
COc1cc(/C=C2\C(=O)N(CCC#N)N=C2C)c(Br)cc1OC(C)C	Yeast eIF2B 53
COc1ccc(NC(=O)CCNC(=O)Cn2cnc3ccccc3c2=O)c(OC)c1	none
O=C(COC(=O)CCc1ccc(S(=O)(=O)N2CCOCC2)cc1)Nc1ccc(Cl)cn1	none
CCCOc1ccc(N2C(=O)CC(NCc3ccncc3)C2=O)cc1 (stereo not given)	none
O=C(CCn1cccc1)NCc1ccc(Cl)cc1	none
O=C(CCl)Nc1cc(-c2ccccc2)nn1-c1ccccc1	Yeast tox 59.3 (no result: Yeast eIF2B)
CN1C(=O)NC(c2ccccc2)C2=C1CN(CCc1ccccc1)C2=O (stereo not given)	none
CCOc1ccc(-n2nc(C(=O)N3CCOCC3)c3ccccc3c2=O)cc1	Yeast eIF2B 59
COc1ccc2cc(C(c3nnnn3C3CCCC3)N3CCCCCC3)c3nnnn3c2c1 (stereo not given)	none
COCC(=O)Nc1ccc(Nc2ccccc2)cc1	Yeast tox 30.6
CN1C(=O)CC2(CC(=O)N(Cc3ccccc3)C2)C1=O (stereo not given)	Yeast eIF2B 61 (no result: Yeast tox)
COC(=O)c1ccccc1NC(=O)CSc1nc(-c2ccco2)cc(C(F)(F)F)n1	Yeast eIF2B 66
Cc1ccc(NS(=O)(=O)N(C)C)cc1	none
CC1CCCC(C)N1C(=O)CSc1nnnn1Cc1ccccc1 (stereo not given)	none
O=C(c1cccc(OC(F)F)c1)N1CCN(c2ncccn2)CC1	none
Clc1ccc(OCc2nnc3n2N=C(c2ccc4c(c2)OCCO4)CS3)c(Cl)c1	none
CNC(=O)Cn1nc(-c2ccc(C)c(S(=O)(=O)N(C)C)c2)c2ccccc2c1=O	Yeast eIF2B 62
CCC(CC)C(=O)NCCc1ccc(F)cc1	none
CCN(CC)CCNC(=O)Cn1nc(-c2ccccc2)c2ccccc2c1=O	none
Nc1nonc1C(=O)OCC(=O)N1CCOCC1	none
Cc1ccc(-c2cc(NC(=O)CCl)n(-c3ccccc3)n2)cc1	Yeast tox inconclusive
Cc1nn(CCC#N)c(NC(=O)c2ccc(Cl)cc2Cl)c1P(=O)(Nc1ccc([N+](=O)[O-])cc1)N1CCOCC1 (stereo not given)	none
C=CCn1c(SCC(=O)Nc2nnc(CC)s2)nnc1-c1ccco1	none
Nc1ccc2oc(CCc3ccccc3)nc2c1	Yeast eIF2B 53
O=C(Nc1nc2ccc(Cl)cc2s1)C1CCCO1 (stereo not given)	Yeast tox 30.0 (no result: Yeast eIF2B)
CCOC(=O)N1CCN(C(=O)c2nn(-c3cc(OC)cc(OC)c3)c(=O)c3ccccc23)CC1	Yeast eIF2B 57
CC(C)(C)C(=O)C(Cc1ccccc1Cl)n1cncn1 (stereo not given)	Yeast tox 74
CCOC(=O)C1(CC)NC(c2ccco2)C2C(=O)N(C)C(=O)C21 (stereo not given)	none
CC(=O)Nc1ccc(C(=O)NC2CCCC2)cc1	Yeast eIF2B 51
COCCN(Cc1cc2ccc(C)cc2n2nnnc12)Cc1nnnn1C(C)(C)C	none (no result: Yeast tox)
CN(Cc1ccccc1)S(=O)(=O)c1ccc(S(=O)(=O)N(Cc2ccc(F)cc2)C2CCCC2)cc1	none (no result: Yeast eIF2B)
Fc1ccc(SCCc2ccncc2)cc1	Yeast tox 59! (no result: Yeast eIF2B)
Cc1ccc(N2CC(C(=O)NCc3ccccn3)CC2=O)cc1 (stereo not given)	none
COc1ccc(S(=O)(=O)Nc2ccc(C)cc2)cc1OC	none
CCOC(=O)CN(C(=O)Cn1nnc2ccccc21)C(C(=O)NCCOC)c1ccccc1C (stereo not given)	none
CCOC(=O)C1=C(C)NC(C)=C(C(=O)OCC)C1C(=O)OCC(=O)N1CCc2ccccc2C1	Yeast eIF2B 59
CCCC(=O)NCCc1ccc(F)cc1	none
